Bioassay records deposited in PubChem by The Scripps Research Institute Molecular Screening Center.
Rows were chosen to be rich in hits. Some 1.9% of all compounds tested hit in one or more screens of this group.
M5 PAM – positive allosteric modulators of human muscarinic M5 receptor; P08912; CHO-K1 hM5, Fluo-8 calcium, ACh EC20 PAM; 0% = ACh EC20, 100% = ACh EC100; activation, % at 3 µM; 0.3% of 360,000 active;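 active means activation above the run cutoff, the mean activation of all test compounds plus 3 SD, cut at about 18% in these data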
Target sequence (P08912 whole entry, looked up): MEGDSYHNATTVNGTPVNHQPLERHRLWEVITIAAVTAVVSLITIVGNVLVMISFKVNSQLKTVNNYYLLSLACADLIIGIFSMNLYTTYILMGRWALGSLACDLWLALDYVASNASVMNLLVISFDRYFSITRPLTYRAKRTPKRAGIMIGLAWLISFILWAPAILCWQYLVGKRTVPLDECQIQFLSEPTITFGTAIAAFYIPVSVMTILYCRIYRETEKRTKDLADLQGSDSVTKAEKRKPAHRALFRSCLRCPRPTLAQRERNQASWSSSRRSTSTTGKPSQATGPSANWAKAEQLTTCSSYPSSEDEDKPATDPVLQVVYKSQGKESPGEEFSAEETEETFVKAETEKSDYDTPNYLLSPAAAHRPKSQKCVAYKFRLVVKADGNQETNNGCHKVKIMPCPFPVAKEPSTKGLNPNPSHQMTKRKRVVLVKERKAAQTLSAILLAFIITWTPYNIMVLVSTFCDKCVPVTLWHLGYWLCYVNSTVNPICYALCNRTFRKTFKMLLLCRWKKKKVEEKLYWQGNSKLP
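system = human M5 receptor in CHO-K1 cells | reagent = EC20 acetylcholine as agonist stimulus | compound dosing = single-point, 3 µM nominal | incubation = Fluo-8 loading 80 min at 37 °C plus 30 min room temperature | detection = Fluo-8 calcium dye fluorescence, kinetic read | benchmarks = low control EC20 acetylcholine (0%), high control EC100 acetylcholine (100%)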
CHRM5 agonist – CHRM5 agonism in calcium assay. P08912. CHO-K1 hM5 cells, Fluo-8 calcium fluorescence; 0% DMSO wells, 100% maximal acetylcholine response. activation, % at 3 µM. 0.19% of 360,000 active;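 active means activation above the run's mean over test compounds plus 3 SD, cut at about 23% in these data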;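 further: signal is peak over basal fluorescence ratio across the kinetic read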
CHRM4 antagonist – blocks acetylcholine activation of human M4 receptor. P08173. CHO-hM4 cells, ACh EC80, Fluo-8 calcium fluorescence. 0.73% of 360,000 active. inhibition, % at 3 µM;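 active means inhibition above its plate's cutoff, the mean inhibition of sample wells plus 3 SD, cut at about 27% in these data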;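 further: 0% = acetylcholine EC80 with DMSO and 100% = DMSO without agonist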
CHRM4 agonist – agonists of human muscarinic M4 receptor (CHRM4). P08173. CHO-K1 hM4/Gqi5, Fluo-8 calcium fluorescence; vehicle 0%, full acetylcholine response 100%. activation, % at 3 µM. 0.14% of 360,000 active;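 active means activation above the run mean over all test wells plus 3 SD, cut at about 32% in these data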;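 further: peak over basal fluorescence ratio per well then scaled between controls; 0% = DMSO wells and 100% = acetylcholine at EC100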
CHRM4 PAM – positive allosteric modulators of human muscarinic M4 receptor | P08173 | CHO-K1 hM4/Gqi5, Fluo-8 calcium fluorescence, ACh EC20; 0% = ACh EC20, 100% = maximal ACh | activation, % at 3 µM | 0.4% of 360,000 active;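 active means activation above its plate's cutoff, the mean activation of sample wells plus 3 SD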
CHRM5 antagonist – blocks acetylcholine activation of human M5 receptor; CHO-hM5 cells, Fluo-8 calcium fluorescence, ACh EC80; AID 624040; inhibition, % at 3 µM; 0.59% of 360,000 active;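 active means inhibition above a per-plate cutoff, the mean of that plate's test compounds plus 3 SD, cut at about 27% in these data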;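 further: 0% = acetylcholine EC80 with DMSO and 100% = DMSO without agonist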
* = called active by the depositor; + = active, no number.

SMILES	M5 PAM	CHRM5 agonist	CHRM4 antagonist	CHRM4 agonist	CHRM4 PAM	CHRM5 antagonist
CN(C)C(=O)N1CCc2ccc([N+](=O)[O-])cc21	-1.1	-0.1	-16.9	0.5	8.7	-3.6
O=C1Nc2ccccc2-n2nnnc2C1N1CCc2ccccc2C1 (stereo not given)	-2.2	-2.5	10.0	1.5	-5.0	4.3
Cc1ccc(C)c(CN2C(=O)CSc3ccc(C(=O)NCCN4CCOCC4)cc32)c1	-4.4	-5.0	3.7	2.4	0.7	2.5
Cc1ccc(NS(=O)(=O)c2ccc(C3CCCCC3)cc2)cc1	-17.5	4.6	48.9*	12.3	-17.8	27.4*
C(=N\Nc1nc(-c2ccccc2)cs1)/c1ccncc1	-8.2	-0.1	-2.4	4.3	0.5	5.6
S=C1NCC(c2ccccc2)S1 (stereo not given)	18.4*	-5.3	-15.7	1.0	13.3	3.6
Cc1sc2ncnc(NCC(O)c3ccc([N+](=O)[O-])cc3)c2c1C (stereo not given)	-13.7	4.9	12.8	20.4	-9.3	36.4*
CCOC(=O)C1=NN(c2ccccc2)C2C(=O)N(c3ccccc3OC)C(=O)C12 (stereo not given)	-12.5	-2.4	7.2	1.4	-0.8	27.2*
Cc1ccccc1Nc1c(-c2ccc(N3CCOCC3)cc2)nc2cnccn12	4.2	1.1	-0.3	0.0	6.9	0.9
CCN(CC)c1ccc2cc(-c3nc4ccccc4[nH]3)c(=O)oc2c1	-29.0	119.0*	25.3	552.2*	-19.1	36.4*
CC1(C(=O)Nc2ccccc2)CCN1C(=O)CCc1ccc(Cl)cc1Cl (stereo not given)	2.6	-0.9	-0.1	1.1	-5.6	-7.0
COc1cc(/C=C2\SC(=S)N(NC(=O)c3ccc(O)c(OC)c3)C2=O)ccc1O	-17.4	25.0*	22.9	35.2*	-21.2	23.7
CN(C)c1ccc(CC(=O)N2CCCC(c3cc(C(=O)Nc4ccc(C(C)(C)C)cc4)no3)C2)cc1 (stereo not given)	-9.4	3.9	5.2	10.7	-8.5	15.8
O=C(Nc1cccnc1)c1cc(Br)c(Br)s1	-13.5	26.4*	-28.5	25.7	5.7	4.3
Cc1cc(OC(F)F)ccc1NC(=O)Nc1ccc([N+](=O)[O-])cc1	-15.7	4.6	-0.8	12.8	2.9	27.4*
CCN(C(=O)c1ccc(Cl)cc1[N+](=O)[O-])c1ccccc1C	-0.5	-9.3	4.6	0.6	-9.9	2.8
CCOC(=O)c1csc(-c2ccc(OC)c(OC)c2)n1	-4.3	1.0	-10.3	1.1	-1.4	11.6
CCOc1ccc(CCNC(=O)CCc2nnc3ccc(N4CCCCC4)nn23)cc1OCC	-9.1	-4.5	31.6*	-0.2	-10.2	6.3
O=C(OCc1cn([C@H]2C[C@H](c3ccccc3)N(Cc3cccs3)C[C@@H]2O)nn1)c1ccccc1	3.2	0.2	2.9	0.1	-3.3	2.2
CC1CCCN(C(=S)NCCc2ccccc2)C1 (stereo not given)	19.3*	-6.9	-6.1	0.1	4.8	-9.0
CCOC(=O)[C@]12CCCC=C1N(Cc1ccccc1)C(=O)[C@H](CC(=O)N1CCN(C(=O)c3ccco3)CC1)C2	0.9	2.2	3.1	2.6	-1.8	5.1
Fc1cccc(Cc2c(C3CCCCC3)nc3c4ccccc4ccn23)c1	-5.8	-1.4	-3.4	0.4	3.3	-3.9
CN(C)S(=O)(=O)c1cccc(C(=O)OCC(=O)Nc2sccc2C(N)=O)c1	-19.8	14.7	38.4*	30.4	-20.3	16.0
CCOC(=O)COc1ccccc1/C=C\[N+](=O)[O-]	-2.9	-1.2	27.5*	4.2	-8.9	17.2
COC(=O)c1sc(C(C)(C)C)cc1CS(=O)(=O)c1ccccn1	21.8*	8.9	-14.6	2.9	-3.6	-18.2
SMILES	M5 PAM	CHRM5 agonist	CHRM4 antagonist	CHRM4 agonist	CHRM4 PAM	CHRM5 antagonist
COc1cccc(C2CC(=O)N3CN(c4ccccc4F)CSC3=C2C#N)c1 (stereo not given)	-4.4	2.6	3.9	-0.1	-2.9	3.3
Cc1cccc(N2CCN(C(=S)NCCc3ccccc3)CC2)c1C	-4.0	1.2	6.1	1.2	-4.5	6.1
COc1cc(CNC(=O)c2cc(-c3cc(Cl)ccc3OC)n[nH]2)cc(OC)c1	-1.1	-2.3	-5.8	0.7	3.9	1.4
O=C(CC1c2ccccc2C=C(c2ccsc2)N1c1ccc(-c2cccnc2)cc1)C1CC1 (stereo not given)	-1.1	-2.1	-7.1	0.0	-0.8	-3.4
O=C(Nc1cccnc1)c1ccc(-c2ccccc2)cc1	-9.0	-1.3	4.3	5.3	-9.6	3.9
CC(=O)Oc1ccc2c(c1)Oc1cc(OC(C)=O)ccc1C21OC(=O)c2ccccc21	-20.9	+	101.5*	865.5*	-17.2	101.9*
COc1cc(Cl)ccc1OCc1cc(C(=O)N2CCCCCC2)no1	-2.8	-6.0	-22.5	3.0	-0.1	10.4
CC(NC(=O)C1CCN(Cc2ccc(Oc3ccccc3)cc2)CC1)c1cccc2ccccc12 (stereo not given)	-1.1	2.9	24.2	25.2	-11.7	0.2
O=C(O)CC1(CC(=O)Nc2cc(F)ccc2Cl)CCCCC1	0.4	-2.4	-0.5	-0.1	-7.8	4.1
CNS(=O)(=O)c1ccc(NC(=O)C2c3ccccc3Oc3ccccc32)cc1	-1.4	10.8	2.6	5.2	-6.1	7.4
O=C(NCc1cccnc1)c1ccc(S(=O)(=O)N2CCCCC2)cc1	1.4	1.3	-6.5	4.2	8.0	-5.1
COc1cccc(OCc2cc(C(=O)N3CCN(C4CCCC4)CC3)no2)c1	-6.2	-7.5	1.1	4.2	-5.7	29.4*
Cc1cc(=O)[nH]c(SCC(=O)N2CCN(C(c3ccccc3)c3ccccc3)CC2)n1	-23.8	-7.9	19.7	0.2	-17.2	31.6*
O=C(COc1ccc(C(F)(F)F)cc1[N+](=O)[O-])Nc1cccc(C(F)(F)F)c1	14.7	-3.5	13.6	2.2	29.5*	-9.2
O=c1c2ccccc2sn1-c1ccc(Cl)cc1Cl	-1.7	-1.9	1.5	0.8	-0.2	-1.3
CC1CCN(CC(=O)Nc2ccccc2-c2ccccc2)CC1	-24.3	-6.2	27.2*	-2.4	-12.7	9.3
CC(C)CC(=NNC(=O)c1ccncc1)c1cc(Cl)ccc1O	-15.5	38.0*	-3.8	40.0*	-2.9	13.1
CCOC(=O)[C@]12CCCC=C1N(Cc1ccccc1)C(=O)[C@H](CC(=O)NCc1ccc(C)o1)C2	10.9	1.1	-1.6	3.9	7.0	-5.5
